Experiment [1] addresses T1, Intestinal-type alkaline phosphatase (Homo sapiens, UniProt P09923). Briefly: Inhibition of human IAP expressed in African green monkey COS7 cell membranes using CDP-star as substrate pretreated for 5 to 10 mins followed by substrate addition and measured after 15 to 20 mins by […]. The procedure, abridged: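 Enzyme from transfected COS-7 lysates (h-TNAP 46 ng/well, h-IAP 57 ng/well), stored with 7.5% glycerol at -80 °C. Inhibitor tested up to 200 μM, final DMSO 1%, in 3 M DEA pH 9.8 with 2.5 mM MgCl2 and 0.05 mM ZnCl2. Preincubation 37 °C for 5–10 min, then CDP-Star added. Luminescence read after 15–20 min. IC50 from curve fitting, mean ± SEM, n = 3.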
Target sequence in this assay (P09923 whole entry): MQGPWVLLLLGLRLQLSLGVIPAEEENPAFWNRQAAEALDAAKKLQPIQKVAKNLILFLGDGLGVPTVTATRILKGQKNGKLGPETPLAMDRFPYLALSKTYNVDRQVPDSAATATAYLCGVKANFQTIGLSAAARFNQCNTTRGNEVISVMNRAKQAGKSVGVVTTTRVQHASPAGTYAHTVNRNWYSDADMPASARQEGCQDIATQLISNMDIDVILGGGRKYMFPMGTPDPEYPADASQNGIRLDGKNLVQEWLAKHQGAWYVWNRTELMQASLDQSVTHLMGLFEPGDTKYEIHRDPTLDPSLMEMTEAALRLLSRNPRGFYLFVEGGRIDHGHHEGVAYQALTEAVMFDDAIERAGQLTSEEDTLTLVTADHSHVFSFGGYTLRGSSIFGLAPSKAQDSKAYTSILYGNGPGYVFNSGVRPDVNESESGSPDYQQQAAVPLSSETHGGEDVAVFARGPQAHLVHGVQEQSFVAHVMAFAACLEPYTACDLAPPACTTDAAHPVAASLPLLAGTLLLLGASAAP

The subject of experiment [2] is HeLa. Briefly: Cytotoxicity against human HeLa cells assessed as cell growth inhibition at 100 uM after 24 hrs by MTT assay. The experiment is classed as functional. Conditions: read-out: GI. The method, boiled down: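 HeLa cells seeded overnight at 2.5 × 10⁴ cells/mL, then exposed to compound (final 100 μM) for 24 h at 37 °C. MTT (5 μg/well) added for 4 h, then solubilised with 50% isopropanol/10% SDS. OD read at 570 nm minus 690 nm background. Percent inhibition relative to untreated control; triplicate, mean of three independent experiments ± SEM.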

The species entered for experiment [3] is Homo sapiens. Briefly: Selectivity index, ratio of IC50 for human TNAP expressed in African green monkey COS7 cell membranes to IC50 for human IAP expressed in African green monkey COS7 cell membranes. The procedure, abridged: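 Ratio of IC50 at h-TNAP to IC50 at h-IAP. Each IC50 is from the CDP-Star luminescence assay on lysates of transfected COS-7 cells, pH 9.8 DEA buffer. Index > 1 means selectivity for h-IAP; < 1 means selectivity for h-TNAP.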

For experiment [4], the target named is T2, Alkaline phosphatase, tissue-nonspecific isozyme (Homo sapiens, UniProt P05186).
T2 sequence (P05186 whole entry): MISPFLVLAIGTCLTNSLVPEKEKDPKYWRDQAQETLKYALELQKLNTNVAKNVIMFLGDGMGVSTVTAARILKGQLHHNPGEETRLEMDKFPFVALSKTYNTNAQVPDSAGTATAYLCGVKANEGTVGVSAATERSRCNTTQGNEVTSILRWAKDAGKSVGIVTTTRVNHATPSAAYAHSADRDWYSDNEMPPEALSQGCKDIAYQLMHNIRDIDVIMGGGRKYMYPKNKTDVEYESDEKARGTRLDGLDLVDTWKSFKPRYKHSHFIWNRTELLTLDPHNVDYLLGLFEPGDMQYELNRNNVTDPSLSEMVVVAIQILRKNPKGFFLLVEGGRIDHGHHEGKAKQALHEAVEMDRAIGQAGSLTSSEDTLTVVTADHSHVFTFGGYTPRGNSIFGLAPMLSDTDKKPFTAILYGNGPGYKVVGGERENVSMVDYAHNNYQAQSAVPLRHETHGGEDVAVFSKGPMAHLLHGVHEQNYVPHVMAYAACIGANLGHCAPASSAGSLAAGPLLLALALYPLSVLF
The experiment is described as follows: Inhibition of human TNAP expressed in African green monkey COS7 cell membranes using CDP-star as substrate pretreated for 5 to 10 mins followed by substrate addition and measured after 15 to 20 mins by […].

In experiment [5] the target is T3, Alkaline phosphatase, tissue-nonspecific isozyme (Homo sapiens) (UniProt P05186).
T3 sequence (whole entry): T2 sequence (P05186 whole entry)
Briefly: Potency index, ratio of levamisole IC50 to test compound IC50 for human TNAP.

Experiment [6] addresses T3, Alkaline phosphatase, tissue-nonspecific isozyme (Homo sapiens). Briefly: Non-competitive inhibition of human TNAP expressed in African green monkey COS7 cell membranes up to 0.3 uM using CDP-star as substrate pretreated for 5 to 10 mins followed by substrate addition and measured after 15 to 20 mins by double reciprocal plot analysis. The procedure, abridged: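 Kinetics: double reciprocal plots of initial velocity versus CDP-Star concentration at several inhibitor concentrations. Enzyme is lysate of COS-7 cells transfected with h-TNAP plasmid (lipofectamine, 5 h, 37 °C, harvested 40–72 h). Buffer 3 M DEA pH 9.8, 2.5 mM MgCl2, 0.05 mM ZnCl2. Preincubation 5–10 min at 37 °C, luminescence read 15–20 min after substrate.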

The target of experiment [7] is T1, Intestinal-type alkaline phosphatase. The experiment is described as follows: Competitive inhibition of human IAP expressed in African green monkey COS7 cell membranes up to 1.5 uM using CDP-star as substrate pretreated for 5 to 10 mins followed by substrate addition and measured after 15 to 20 mins by double reciprocal plot analysis.
Target sequence in this assay (P09923 whole entry, looked up): as the sequence (P09923 whole entry) above

Activity calls are given as the source filed them. The calls are words filed in the database; no cut-off is given here. Bounds are passed on as bounds.

Regarding `c1ccc([C@H]2CN3CCSC3=N2)cc1` [LEVAMISOLE], the IC50 in experiment [1] was above 200 µM.

As for `O=C1/C(=C/c2cccc(O)c2)NS(=O)(=O)c2ccccc21`, the inhibition of growth at 100 µM in experiment [2] was 15%. Further, the results for the IC50 in experiment [1] and in experiment [4] were 1.21 µM and 3.57 µM, respectively. In addition, the Ratio IC50 in experiment [3] was 3.

Take `O=C1/C(=C/c2ccc(F)cc2)NS(=O)(=O)c2ccccc21`: in experiment [2], the inhibition of growth at 100 µM is 41%. In addition, the IC50 in experiment [1] amounted to 3.06 µM; in experiment [4], 1.35 µM. The Ratio IC50 in experiment [3] was 0.4.

For `O=C1/C(=C/c2cccc(Cl)c2)NS(=O)(=O)c2ccccc21`, the inhibition of growth at 100 µM in experiment [2] amounted to 64%. For the same compound, the IC50 was 3.77 µM in experiment [1] and above 200 µM in experiment [4]. The Ratio IC50 in experiment [3] was above 50.

Consider `O=C1/C(=C/c2cccc(Br)c2)NS(=O)(=O)c2ccccc21`, for which the inhibition of growth at 100 µM in experiment [2] was 65%. For the same compound, the IC50 in experiment [1] is 2.55 µM; in experiment [4] it was above 200 µM. Also, in experiment [3], the Ratio IC50 was above 26.

Turning to `O=C1/C(=C/c2ccc(Cl)cc2)NS(=O)(=O)c2ccccc21`, the inhibition of growth at 100 µM in experiment [2] came out at 55%. Further, the Ratio IC50 in experiment [5] was found to be 80; in experiment [3] it was 0.1. The results for the IC50 in experiment [1] and in experiment [4] were 4.35 µM and 0.25 µM, respectively. For the same compound, the inhibition entry in experiment [6] was “Active”.

With `O=C1/C(=C/c2c(F)cccc2F)NS(=O)(=O)c2ccccc21`, the inhibition of growth at 100 µM in experiment [2] was determined as 17%. The IC50 was determined as 10.6 µM in experiment [1] and 1.53 µM in experiment [4]. In addition, in experiment [3], the Ratio IC50 amounted to 0.1.

In the case of `O=C1/C(=C/c2ccccc2)NS(=O)(=O)c2ccccc21`, in experiment [2], the inhibition of growth at 100 µM was determined as 19%. Besides, the IC50 in experiment [1] amounted to 1.78 µM; in experiment [4], 0.66 µM. Moreover, the Ratio IC50 in experiment [3] was 0.4.

For the compound `COc1cccc(/C=C2\NS(=O)(=O)c3ccccc3C2=O)c1`, the inhibition of growth at 100 µM in experiment [2] was 39%. Further, in experiment [7], the inhibition result was “Active”. Besides, the IC50 in experiment [1] is 1.04 µM; in experiment [4], above 200 µM. The Ratio IC50 in experiment [3] was above 190.

`O=C1/C(=C/c2cccc(F)c2)NS(=O)(=O)c2ccccc21`: the inhibition of growth at 100 µM in experiment [2] stood at 53%. For the same compound, the IC50 in experiment [1] was found to be 9.93 µM; in experiment [4], 3.19 µM. Moreover, the Ratio IC50 in experiment [3] was 0.3.

As to `O=C1/C(=C/c2ccccc2Br)NS(=O)(=O)c2ccccc21`, the inhibition of growth at 100 µM in experiment [2] worked out at 53%. In addition, the IC50 in experiment [1] is 7.43 µM; in experiment [4], above 200 µM. Moreover, the Ratio IC50 in experiment [3] is above 1.

On to `Cc1ccccc1/C=C1\NS(=O)(=O)c2ccccc2C1=O`, for which, in experiment [2], the inhibition of growth at 100 µM came to 7%. Besides, the IC50 in experiment [1] came out at 3.75 µM; in experiment [4] it was 2.36 µM. Moreover, the Ratio IC50 in experiment [3] amounted to 0.6.

As to `O=C1/C(=C/c2ccc(Cl)cc2Cl)NS(=O)(=O)c2ccccc21`, the inhibition of growth at 100 µM in experiment [2] is 59%. Besides, the IC50 in experiment [1] was 4.96 µM; in experiment [4] it was above 200 µM. In addition, in experiment [3], the Ratio IC50 was above 53.

As to `COc1ccc(/C=C2\NS(=O)(=O)c3ccccc3C2=O)cc1`, the inhibition of growth at 100 µM in experiment [2] was found to be 11%. Further, the IC50 stood at 1.53 µM in experiment [1] and 4.04 µM in experiment [4]. The Ratio IC50 in experiment [3] came to 2.6.

Turning to `N[C@@H](Cc1ccccc1)C(=O)O` [PHENYLALANINE], the Ratio IC50 in experiment [3] was above 2. For the same compound, the IC50 in experiment [4] was above 200 µM.

`COc1ccccc1/C=C1\NS(=O)(=O)c2ccccc2C1=O`: in experiment [2], the inhibition of growth at 100 µM amounted to 17%. Also, the results for the IC50 in experiment [1] and in experiment [4] were 1.24 µM and 2.59 µM, respectively. Further, in experiment [3], the Ratio IC50 stood at 2.1.

Take `O=C1/C(=C/c2ccc(Br)cc2)NS(=O)(=O)c2ccccc21`: the inhibition of growth at 100 µM in experiment [2] turned out to be 59%. Further, the IC50 worked out at 3.69 µM in experiment [1] and 1.43 µM in experiment [4]. Also, the Ratio IC50 in experiment [3] was 0.4.

Usually IC50 stands for the midpoint of a concentration-inhibition curve.

The values are drawn from ChEMBL document CHEMBL4265982, “Hybrid compounds from chalcone and 1,2-benzothiazine pharmacophores as selective inhibitors of alkaline phosphatase isozymes” (Eur J Med Chem, 2018).
